Assay [1] concerns the target T1, human A3AR (hA3AR) (Homo sapiens, UniProt P0DMS8).
T1 sequence (P0DMS8 1-318): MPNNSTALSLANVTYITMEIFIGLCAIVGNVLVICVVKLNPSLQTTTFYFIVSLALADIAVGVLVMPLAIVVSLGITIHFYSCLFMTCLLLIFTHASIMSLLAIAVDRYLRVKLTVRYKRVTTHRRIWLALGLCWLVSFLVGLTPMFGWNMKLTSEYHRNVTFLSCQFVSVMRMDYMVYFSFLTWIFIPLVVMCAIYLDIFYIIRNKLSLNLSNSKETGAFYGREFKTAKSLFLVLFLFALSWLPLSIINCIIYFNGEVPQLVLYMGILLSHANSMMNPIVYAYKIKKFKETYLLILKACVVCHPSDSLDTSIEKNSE
Put plainly: cell-based. The following applies: CHO, read-out: Stable A3AR CHO cell line^B / Emax (%).

In assay [2] the target is T2, hA3AR-NanoBit-βarr2 (A3AR-LgBit with SmBit-βarr2) (Homo sapiens, UniProt P0DMS8). Kind of assay: NanoBit βarr2 recruitment, luminescence AUC. It counts as cell-based.
Assay [3] deals with T1, human A3AR (hA3AR). Put plainly: […]I-AB-MECA competition, CHO membranes. Format: binding.
For assay [4], the target named is T2, hA3AR-NanoBit-βarr2 (A3AR-LgBit with SmBit-βarr2). Put plainly: cell-based. The note with it: HEK-293T, read-out: Stable A3AR NanoBit® HEK293T cell line^A / Emax (%).
The target in assay [5] is T1, human A3AR (hA3AR). Kind of assay: inhibition of forskolin-stimulated cAMP, CHO cells. The note with it: agonism; 10 µM forskolin, 10 µM rolipram, adenosine deaminase. Format: cell-based.
For assay [6], the target named is T2, hA3AR-NanoBit-βarr2 (A3AR-LgBit with SmBit-βarr2). Kind of assay: cell-based. The following applies: HEK-293T, read-out: Stable A3AR NanoBit® HEK293T cell line^A / Emax (%). The source holds these as a separate data set.
Assay [7] deals with T1, human A3AR (hA3AR). Kind of assay: inhibition of forskolin-stimulated cAMP, CHO cells. Format: cell-based.
Assay [8] addresses T2, hA3AR-NanoBit-βarr2 (A3AR-LgBit with SmBit-βarr2). Kind of assay: NanoBit βarr2 recruitment, luminescence AUC. It counts as cell-based. The following applies: agonism; stable HEK293T cells, room temperature, Opti-MEM I. An outline of the steps: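 Stable HEK293T line retrovirally co-transduced with A3AR-LgBit and SmBit-βarr2, FACS-sorted on co-expressed EGFP/dNGFR. Cells on PDL-coated plates at 5×10^4/well overnight (37°C, 5% CO2), washed twice, detection reagent added, luminescence equilibrated. Agonist added at final 100 pM–25 µM (≤0.5% DMSO), luminescence followed ≥90 min. DMSO solvent blank (0.001–0.5%) in each run.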

Like-named read-outs stand apart in the source and are kept apart here.

T2 sequence (P32121 whole entry partner, one chain of several): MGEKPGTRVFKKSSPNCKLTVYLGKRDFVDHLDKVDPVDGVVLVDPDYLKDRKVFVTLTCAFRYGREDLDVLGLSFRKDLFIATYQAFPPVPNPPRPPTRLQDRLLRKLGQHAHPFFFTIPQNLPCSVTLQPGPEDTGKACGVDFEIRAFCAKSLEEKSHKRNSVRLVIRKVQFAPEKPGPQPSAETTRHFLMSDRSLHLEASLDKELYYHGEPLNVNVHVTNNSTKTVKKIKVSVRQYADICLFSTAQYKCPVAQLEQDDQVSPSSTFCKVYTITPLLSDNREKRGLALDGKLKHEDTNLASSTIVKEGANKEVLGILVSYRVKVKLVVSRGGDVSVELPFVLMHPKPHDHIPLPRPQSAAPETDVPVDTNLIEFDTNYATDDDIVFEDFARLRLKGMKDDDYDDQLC

What is called EC50 is the concentration giving half of the maximal effect. The Ki is a dissociation constant, usually derived from enzyme kinetics or from competition with a known ligand. Read a low Ki as tighter binding. With `NCCNC(=O)Cc1ccc(NC(=O)Cc2ccc(Nc3ncnc4c3ncn4[C@@H]3O[C@H](CO)[C@@H](O)[C@H]3O)cc2)cc1` [ADAC, N^6-[4-[[[4-[[[(2-aminoethyl)amino]carbonyl]methyl]anilino]-carbonyl]methyl]phenyl]adenosine], the Emax in assay [1] stood at 103 ± 4%; in assay [4] it was 73.7 ± 3.1%. The compound also had an EC50 in assay [2] of 0.245 µM. The affinity in assay [3], expressed as Ki, was 0.0133 ± 0.003 µM.
Turning to `OC[C@H]1O[C@@H](n2cnc3c(NC4CCCC4)nc(Cl)nc32)[C@H](O)[C@@H]1O` [CCPA], the Emax was determined as 0% in assay [1] and 33.5 ± 2.7% in assay [4]. In assay [5], the “LogEC50 (NA, not significantly active at 10 μM)” value is on record as greater than 10 µM.
For `CCNC(=O)[C@H]1O[C@@H](n2cnc3c(N)nc(NCCc4ccc(CCC(=O)O)cc4)nc32)[C@H](O)[C@@H]1O` [CGS21680], the figures for the Emax in assay [1] and in assay [4] were 98 ± 5% and 99 ± 5.5%, respectively.
The corresponding values for `OC[C@H]1O[C@@H](n2cnc3c(NC4CCCC4)ncnc32)[C@H](O)[C@@H]1O` [CPA] are 97 ± 4% and 56.9 ± 3.7%.
In the case of `OC[C@H]1O[C@@H](n2cnc3c(NC4CCCC4)cc(Cl)nc32)[C@H](O)[C@@H]1O` [DCCA], the Emax in assay [6] is 5.8 ± 0.2%. This compound also had an EC50 in assay [2] of 1.48 µM. The affinity in assay [3] corresponds to a Ki of 0.244 ± 0.037 µM.
Turning to `CNC(=O)[C@H]1O[C@@H](n2cnc3c(NCc4cccc(I)c4)ncnc32)[C@H](O)[C@@H]1O` [IB-MECA], in assay [4], the Emax is 78.4 ± 2.5%.
As for `Nc1nc(Cl)nc2c1ncn2[C@H]1[C@H](O)[C@H](O)[C@]2(CO)C[C@H]12` [MRS1873], the Emax turned out to be 41 ± 5% in assay [1] and 13 ± 1.6% in assay [4].
Consider `O[C@@H]1[C@H](O)[C@@H]2C[C@@H]2[C@H]1n1cnc2c(NCc3cccc(I)c3)nc(Cl)nc21` [MRS5127], for which the EC50 is 0.0245 µM in assay [2] and 0.0126 µM in assay [7]. Further, in assay [4], the Emax is 5.2 ± 0.4%.
For the compound `O[C@@H]1[C@H](O)[C@@H]2C[C@@H]2[C@H]1n1cnc2c(NC(C3CC3)C3CC3)nc(Cl)nc21` [MRS5474], the Emax was 56 ± 4.8% in assay [1] and 9.8 ± 1.2% in assay [4].
In the case of `CNC(=O)[C@@]12C[C@@H]1[C@@H](n1cnc3c(NC)nc(C#Cc4ccccc4Cl)nc31)[C@H](O)[C@@H]2O` [MRS5663], in assay [6], the Emax was determined as 102 ± 3.6%. In assay [2], this compound gave an EC50 of 0.00562 µM.
On the same counts, the results for `CNC(=O)[C@@]12C[C@@H]1[C@@H](n1cnc3c(NCc4cccc(Cl)c4)nc(C#Cc4ccc(-c5ccccc5)cc4)nc31)[C@H](O)[C@@H]2O` [MRS5679] are 46.8 ± 3.3% and 1.2 µM.
On to `CNC(=O)[C@@]12C[C@@H]1[C@@H](n1cnc3c(NCc4cccc(Cl)c4)nc(C#Cc4ccc(F)c(F)c4)nc31)[C@H](O)[C@@H]2O` [MRS5698], for which the Emax in assay [4] came out at 83.5 ± 4.6%.
In the case of `CNC(=O)[C@@]12C[C@@H]1[C@@H](n1cnc3c(NC)nc(C#Cc4cccs4)nc31)[C@H](O)[C@@H]2O` [MRS5917], the figures for the Emax in assay [1] and in assay [4] were 97.3 ± 2.9% and 91.6 ± 3.4%, respectively.
As to `CNC(=O)[C@@]12C[C@@H]1[C@@H](n1cnc3c(NC)nc(C#Cc4ccccc4OC)nc31)[C@H](O)[C@@H]2O` [MRS5967], in assay [6], the Emax came to 92.5 ± 2.4%. The compound further showed an EC50 in assay [2] of 0.00468 µM.
Turning to `CNC(=O)[C@@]12C[C@@H]1[C@@H](n1cnc3c(NC)nc(C#Cc4ccc(Cl)s4)nc31)[C@H](O)[C@@H]2O` [MRS5980], the Emax in assay [6] was determined as 95 ± 4%.
On to `CCNc1cc(C#Cc2ccc(Cl)s2)nc2c1ncn2[C@H]1[C@H](O)[C@H](O)[C@]2(C(=O)NC)C[C@H]12` [MRS7144], for which the values for the Emax in assay [1] and in assay [4] were 95.5 ± 2.3% and 74.4 ± 2.3%, respectively.
Turning to `CCCNc1nc(C#Cc2ccc(Cl)s2)nc2c1ncn2[C@H]1[C@H](O)[C@H](O)[C@]2(C(=O)NC)C[C@H]12` [MRS7154], in assay [6], the Emax stood at 94.5 ± 4.8%. For the same compound, in assay [2], the midpoint of the response, the EC50, lay at 0.0214 µM.
On to `CNC(=O)[C@@]12C[C@@H]1[C@@H](n1cnc3c(NC)nc(C#Cc4ccc(Cl)s4)cc31)[C@H](O)[C@@H]2O` [MRS7173], for which the Emax in assay [6] was found to be 78.2 ± 1.8%. The compound further gave an EC50 in assay [2] of 0.055 µM. The compound also returned a Ki in assay [3] of 0.00156 ± 0.0002 µM.
With `CNC(=O)[C@@]12C[C@@H]1[C@@H](n1cnc3c(C)nc(C#Cc4ccc(Cl)s4)nc31)[C@H](O)[C@@H]2O` [MRS7195], the Emax in assay [1] came to 107 ± 26%; in assay [4], 84.5 ± 6.4%.
On the same counts, the results for `CNC(=O)[C@@]12C[C@@H]1[C@@H](n1cnc3cnc(C#Cc4ccc(Cl)s4)nc31)[C@H](O)[C@@H]2O` [MRS7220] are 97.8 ± 0.1% and 68.4 ± 5.3%.
Regarding `CCOC(=O)[C@@]12C[C@@H]1[C@@H](n1cnc3c(NC)nc(C#Cc4ccc(Cl)s4)nc31)[C@H](O)[C@@H]2O` [MRS7232], in assay [6], the Emax came to 13.6 ± 1.6%. Also, the EC50 in assay [2] was 0.0501 µM. Moreover, the affinity in assay [3] corresponds to a Ki of 0.00538 ± 3e-05 µM.
For `CCOC(=O)[C@@]12C[C@@H]1[C@@H](n1ccc3c(NC)nc(C#Cc4ccc(Cl)s4)nc31)[C@H](O)[C@@H]2O` [MRS7299], in assay [1], the Emax stood at 1 ± 7%. Moreover, the “LogEC50 (NA, not significantly active at 10 μM)” value in assay [8] is given as greater than 10 µM. This compound came in with an EC50 in assay [7] greater than 10 µM.
As for `CCNC(=O)[C@H]1O[C@@H](n2cnc3c(N)ncnc32)[C@H](O)[C@@H]1O` [NECA], the Emax in assay [1] came out at 103%.
For `OC[C@H]1O[C@@H](n2cnc3c(NCc4ccccc4)ncnc32)[C@H](O)[C@@H]1O` [N^6-benzyl-adenosine], the Emax in assay [6] worked out at 34.9 ± 2.3%. The EC50 in assay [2] was 0.851 µM.
As to `OC[C@H]1O[C@@H](n2cnc3c(Nc4ccccc4)ncnc32)[C@H](O)[C@@H]1O` [N^6-phenyl-adenosine], in assay [6], the Emax worked out at 75.8 ± 3%. The compound further had an EC50 in assay [2] of 0.589 µM. Moreover, in assay [3], the Ki turned out to be 0.0149 ± 0.0031 µM.
Take `C[C@H](Cc1ccccc1)Nc1ncnc2c1ncn2[C@@H]1O[C@H](CO)[C@@H](O)[C@H]1O` [R-PIA]: the Emax in assay [1] stood at 102 ± 6%; in assay [4] it was 56.6 ± 1.9%.
The corresponding values for `C[C@@H](Cc1ccccc1)Nc1ncnc2c1ncn2[C@@H]1O[C@H](CO)[C@@H](O)[C@H]1O` [S-PIA] are 97 ± 3% and 51 ± 1.4%.
